Structures are written as SMILES. Calls of active or inactive are those of the source. The rule behind the calls is not given here.

Assay [1] concerns the target Tyrosine-protein kinase BTK (Homo sapiens) (UniProt Q06187). Nature of the assay: Inhibition of recombinant human N-terminal His6-tagged BTK (2 to 659 residues) expressed in baculovirus infected Sf21 cells assessed as remaining activity at 10 uM using KVEKIGEGTYGVVYK as substrate incubated for 30 mins in presence of [gamma-33P]ATP by filter binding method relative to control. The procedure, abridged: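 Incubation was 30 min at room temperature (21 °C) under conditions linear with time and enzyme amount. Activity is reported as percent of control lacking compound, triplicate mean ± S.D.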

In assay [2] the target is Serine/threonine-protein kinase BRSK2 (Homo sapiens) (UniProt Q8IWQ3). Nature of the assay: Inhibition of recombinant human N-terminal His6-tagged BRSK2 (2 to 674 residues) expressed in baculovirus infected Sf21 cells assessed as remaining activity at 1 uM using KKLNRTLSFAEPG as substrate incubated for 30 mins in presence of [gamma-33P]ATP by filter binding method relative to control. In outline:
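Assays ran 30 min at 21 °C, robotically and in the linear range. Remaining activity is given relative to incubations lacking compound, as the average of triplicate determinations ± S.D.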

For assay [3], the target named is Tyrosine-protein kinase CSK (Homo sapiens) (UniProt P41240). Description: Inhibition of recombinant human N-terminal GST-tagged CSK (1 to 450 residues) expressed in Escherichia coli assessed as remaining activity at 1 uM Cdc2 peptide as substrate incubated for 30 mins in presence of [gamma-33P]ATP by filter binding method relative to control. In outline: (§1)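 Incubations ran robotically for 30 min at room temperature (21 °C) under linear conditions. Results are percent activity remaining versus controls without compound, as the mean of triplicates ± S.D.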

Assay [4] deals with Mitogen-activated protein kinase 12 (Homo sapiens) (UniProt P53778). Nature of the assay: Inhibition of recombinant human N-terminal GST-tagged P38gamma (1 to 367 residues) expressed in Escherichia coli assessed as remaining activity at 1 uM using MBP as substrate incubated for 30 mins in presence of [gamma-33P]ATP by filter binding method relative to control. The procedure, abridged: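 Radiometric kinase panel run robotically at room temperature (21 °C) for 30 min, linear in time and enzyme. […] Activity is expressed as percent of control without compound, from triplicate determinations ± S.D.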

The target of assay [5] is 3-phosphoinositide-dependent protein kinase 1 (Homo sapiens) (UniProt O15530). Nature of the assay: Inhibition of recombinant human His6-tagged PDK1 (52 to 556 residues) expressed in baculovirus infected Sf21 cells assessed as remaining activity at 1 uM using PDKtide as substrate incubated for 30 mins in presence of [gamma-33P]ATP by filter binding method relative to control. The procedure, abridged:
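Robotic radiometric panel assay, 30 min at room temperature (21 °C), with 10 mM magnesium acetate. […] Compound at 1 or 10 µM. Residual activity expressed relative to compound-free control; triplicate average ± S.D.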

For assay [6], the target named is Serine/threonine-protein kinase pim-1 (Homo sapiens) (UniProt P11309). Nature of the assay: Inhibition of recombinant human N-terminal His6-tagged PIM1 (2 to 313 residues) expressed in baculovirus infected Sf21 cells assessed as remaining activity at 1 uM using RSRHSSYPAGT as substrate incubated for 30 mins in presence of [gamma-33P]ATP by filter binding method relative to control. The procedure, abridged:
as §1

Assay [7] deals with MAP kinase-activated protein kinase 2 (Homo sapiens) (UniProt P49137). Nature of the assay: Inhibition of recombinant human N-terminal GST/C-terminal Myc-tagged MAPKAPK2 (46 to 400 residues) expressed in Escherichia coli assessed as remaining activity at 10 uM using KKLNRTLSVA as substrate incubated for 30 mins in presence of [gamma-33P]ATP by filter binding method relative to control. The procedure, abridged:
as §1

The target in assay [8] is Dual specificity mitogen-activated protein kinase kinase 1 (Homo sapiens) (UniProt Q02750). Nature of the assay: Inhibition of recombinant human MKK1 (2 to 393 residues) expressed in Escherichia coli assessed as remaining activity at 10 uM using MBP as substrate incubated for 30 mins in presence of [gamma-33P]ATP by filter binding method relative to control. The procedure, abridged:
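Kinase panel run robotically at 21 °C for 30 min, linear in time and enzyme. […] Compound tested at 1 or 10 µM. Activity given as percentage of incubations without compound, mean of triplicates ± S.D.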

Assay [9] concerns the target Myosin light chain kinase (Homo sapiens) (UniProt Q32MK0). Description: Inhibition of MLCK (unknown origin) assessed as remaining activity at 10 uM relative to control. The procedure, abridged:
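Profiling-centre panel assay performed robotically at 21 °C for 30 min, linear with time and enzyme. […] Values are percent of compound-free control activity, the mean of triplicates ± S.D.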

Assay [10] addresses Serine/threonine-protein kinase PAK 6 (Homo sapiens) (UniProt Q9NQU5). Nature of the assay: Inhibition of recombinant human N-terminal GST-tagged PAK6 (2 to 681 residues) expressed in Escherichia coli assessed as remaining activity at 10 uM using RRRLSFAEPG as substrate incubated for 30 mins in presence of [gamma-33P]ATP by filter binding method relative to control. The procedure, abridged:
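Panel assays were run for 30 min at 21 °C, within the linear range for time and enzyme. […] Results are percent activity remaining relative to compound-free control, averaged from triplicate ± S.D.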

The target in assay [11] is Sphingosine kinase 2 (Homo sapiens) (UniProt Q9NRA0). Nature of the assay: Inhibition of SPHK2 (unknown origin) assessed as remaining activity at 1 uM using sphingosine as substrate incubated for 30 mins in presence of ATP relative to control. The procedure, abridged:
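SPHK2 reaction: 10 μM sphingosine, 1 μM ATP, 50 mM Tris/HCl pH 7.5, 200 mM KCl, 5 mM MgCl2, 1 mM EGTA, 1 mM DTT, 30 min at room temperature. Kinase-Glo Plus luminescence read-out. Percentage of control activity, triplicate.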

The target of assay [12] is Serine/threonine-protein kinase mTOR (Mus musculus) (UniProt Q9JLN9). Description: Inhibition of mTOR in MEF cells assessed as reduction in 4E-BP1 phosphorylation at T37/46 residues at 1 uM incubated for 30 mins by immunoblot analysis. Type of assay: cell-based. In outline:
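Cells (MEFs, wild-type or knockout, or HeLa) kept in 10% serum, then exposed 30 min to inhibitor or vehicle at the stated level. Washed twice in ice-cold PBS and lysed in Tris lysis buffer with CHAPS, phosphatase and protease inhibitors. Lysates cleared at 18000 g and immunoblotted with phospho-specific antibodies and ECL detection. Blots are representative of three experiments.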

Assay [13] deals with T1, mTORC1 (Homo sapiens) (UniProt P42345+Q8N122+Q9BVC4). The conditions noted are these: HEK293, dose 300.0 nM, time 30.0 min.
Assay [14] addresses T1, mTORC1 (Homo sapiens). The note with it: HEK293, dose 30-1000 nM, time 30.0 min.
Assay [15] deals with T1, mTORC1 (Homo sapiens). The note with it: HEK293, dose 30-1000 nM, time 30.0 min. The source holds these as a separate data set.
The target of assay [16] is mTORC2 (Homo sapiens) (UniProt P42345+Q6R327+Q9BVC4+Q9BPZ7). The conditions noted are these: HEK293, dose 100-1000 nM, time 20.0 min.

Broadly, the inhibition is the relative decrease from the control value, in per cent. With `COc1ccc(-c2ccc3c(N4CCOCC4)nc(N4C[C@@H](C)O[C@@H](C)C4)nc3n2)cc1CO` [Ku-0063794], the Activity was 81% in assay [1]; 90% in [2]; 90% in [3]; 89% in assay [4]; 89% in assay [5]; 89% in assay [6]. Besides, the Activity was 81% in assay [7]; 43% in [8]; 104% in assay [9]; 100% in assay [10]; 119% in assay [11]. Besides, the inhibition entry in [12] and in assay [16] was “Active” each time. For the same compound, the values for the inhibition in [13], in assay [14] and in [15] were 90%, “Dose-Dependent Effect” and “Dose-Dependent Effect”, respectively.

The record behind these values is ChEMBL document CHEMBL5678799 (Biochem J, 2009).
